According to ChEMBL document CHEMBL5608214, “Novel tetrasubstituted 5-Arylamino pyrazoles able to interfere with angiogenesis and Ca2+ mobilization” (Eur J Med Chem, 2024):
Activity calls are given as the source filed them. No cut-off for these calls is given here.

Legend:
MCF7 = test: Antiproliferative activity against human MCF7 cells assessed as cell growth at 10 uM incubated for 48 hrs by MTT assay relative to control; type: functional; conditions: read-out: Activity
Summary of the method: (§1)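 Cells in DMEM with 10 % FBS, 2 mM glutamine and pen-strep, 37 °C, 5 % CO₂, plated to reach 80–90 % confluence at endpoint. At 16 h, compounds were added from a 10 mM DMSO stock to 10 μM final. After 48 h, MTT (2 mg/mL in PBS) was added for 4 h, formazan dissolved in DMSO, and OD read at 570 nm. Results are % of solvent control; three runs, six replicates each, mean ± SD.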

[1] = Antiproliferative activity against human HUVEC cells assessed as cell growth at 10 uM incubated for 48 hrs by MTT assay relative to control; type: toxicity, cell-based; conditions: read-out: Activity; summary of the method: as §1
MDA-MB-231 = test: Antiproliferative activity against human MDA-MB-231 cells assessed as cell growth at 10 uM incubated for 48 hrs by MTT assay relative to control; type: functional; conditions: read-out: Activity; summary of the method: as §1
HepG2 = test: Antiproliferative activity against human HepG2 cells assessed as cell growth at 10 uM incubated for 48 hrs by MTT assay relative to control; type: functional; conditions: read-out: Activity; summary of the method: as §1
SK-OV-3 = test: Antiproliferative activity against human SK-OV-3 cells assessed as cell growth at 10 uM incubated for 48 hrs by MTT assay relative to control; type: functional; conditions: read-out: Activity; summary of the method: as §1
SK-MEL-28 = test: Antiproliferative activity against human SK-MEL-28 cells assessed as cell growth at 10 uM incubated for 48 hrs by MTT assay relative to control; type: functional; conditions: read-out: Activity; summary of the method: as §1
[2] = Antiproliferative activity against human GM06114 cells assessed as cell growth at 10 uM incubated for 48 hrs by MTT assay relative to control; type: toxicity, cell-based; conditions: read-out: Activity; summary of the method: as §1
A549 = test: Antiproliferative activity against human A549 cells assessed as cell growth at 10 uM incubated for 48 hrs by MTT assay relative to control; type: functional; conditions: read-out: Activity; summary of the method: as §1
HeLa = test: Antiproliferative activity against human HeLa cells assessed as cell growth at 10 uM incubated for 48 hrs by MTT assay relative to control; type: functional; conditions: read-out: Activity; summary of the method: as §1
SK-BR-3 = test: Antiproliferative activity against human SK-BR-3 cells assessed as cell growth at 10 uM incubated for 48 hrs by MTT assay relative to control; type: functional; conditions: read-out: Activity; summary of the method: as §1
HUVEC [3] = test: Anti-angiogenetic activity in human HUVEC cells assessed as reduction in tube branching at 10 uM incubated for 12 hrs by microscopy; type: functional, cell-based
Summary of the method: (§2)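 HUVEC seeded at 2 × 10⁴ cells/well onto gelled Matrigel (mixed 1:1 with EGM-2, set 30 min at 37 °C). Cells were exposed to test agents at 10 μM for 12 h with no stimulus; untreated wells served as control. Tube long axis and branching points were counted in 10 random fields per well at 10× (Angiogenesis Analyzer), giving mean tube length per well. Mean of at least three independent experiments.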

HUVEC [4] = test: Anti-angiogenetic activity in human HUVEC cells assessed as reduction in tube length at 10 uM incubated for 12 hrs by microscopy; type: functional, cell-based; summary of the method: as §2
HUVEC [5] = test: Anti-angiogenetic activity in human HUVEC cells assessed as number of tube branching points at 10 uM incubated for 12 hrs by microscopy; type: functional; summary of the method: as §2
HUVEC [6] = test: Anti-angiogenetic activity in human HUVEC cells assessed as relative tube length at 10 uM incubated for 12 hrs by microscopy; type: functional; summary of the method: as §2
HUVEC [7] = test: Inhibition of cell invasion in human HUVEC cells assessed as number of cells at 10 uM incubated for 24 hrs by transwell assay; type: functional
Summary of the method: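 Transwell inserts with 8.0 pore size were coated with Matrigel 1:3 in serum-free medium. HUVEC (2 × 10⁴/insert) went in serum-free medium in the upper chamber, with treatments (10 μM) in growth medium below, for 24 h at 37 °C. Filters were fixed in 4 % paraformaldehyde then methanol and stained with 0.5 % crystal violet. Cells on the lower surface were counted in ten random fields at 10×. n = 3.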

HUVEC [8] = test: Effect on conformation of actin filament organization in human HUVEC cells at 10 uM treated for 24 hrs by immunofluorescence assay; type: functional, cell-based
Summary of the method: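 HUVEC were left untreated or treated 24 h at 10 μM final. Cells were then fixed on coverslips in 4 % paraformaldehyde, permeabilized with 0.2 % Triton X-100 and blocked with 20 % goat serum. F-actin was stained with FITC-phalloidin (5 µg/ml, 2 h, room temperature, dark) and nuclei with Hoechst 33342. Cells were imaged by confocal microscopy.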

[9] = Effect on intracellular calcium signaling in human HUVEC cells assessed as inhibition of calcium mobilization by measuring fluorescence intensity at 10 uM incubated for 1 hr by Fluo-4 a.m. cytofluorimetric assay relative to control; type: functional; design: scale not given: the % may be the effect or the level left
Summary of the method: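 Trypsinized HUVEC at 5 × 10⁵/ml were treated with compounds at 10 μM in PBS for 1 h at room temperature, washed, then loaded with 2.5 μM Fluo-4 AM (0.06 % DMSO final) for 45 min at 37 °C. Fluorescence was read by flow cytometry with a 530/30 filter. Ionomycin served as positive control and EDTA (added 15 min before) as negative control. n = 3, mean ± SD.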

Compound | growth at 10 µM (MCF7) [%] | viability at 48 h, 10 µM [1] [%] | growth at 10 µM (MDA-MB-231) [%] | growth at 10 µM (HepG2) [%] | growth at 10 µM (SK-OV-3) [%] | growth at 10 µM (SK-MEL-28) [%] | viability at 48 h, 10 µM [2] [%] | growth at 10 µM (A549) [%] | growth at 10 µM (HeLa) [%] | growth at 10 µM (SK-BR-3) [%] | Activity (HUVEC [3]) | Activity (HUVEC [4]) | Activity (HUVEC [5]) | Activity (HUVEC [6]) | Activity (HUVEC [7]) | Activity (HUVEC [8]) | Activity [9] [%]
CCCC(O)Cn1nc(Nc2cccc(C(F)(F)F)c2)c(C(=O)OCC)c1N (stereo not drawn) | 80 | 100 | 109 | 69 | 102 | 113 | 71 | 66 | 77 | 118 | – | – | – | – | – | – | –
CCOC(=O)c1c(Nc2cccc(C(F)(F)F)c2)nn(CC(O)c2ccccc2)c1N (stereo not drawn) | 99 | 92 | 162 | 131 | 108 | 124 | 80 | 88 | 107 | 122 | – | – | – | – | – | – | –
CCCC(O)Cn1nc(Nc2ccc(OC)cc2)c(C(=O)OCC)c1N (stereo not drawn) | 109 | 95 | 143 | 110 | 110 | 120 | 75 | 98 | 111 | 106 | Active | Active | – | – | – | – | –
CCOC(=O)c1c(Nc2cccc(Cl)c2)nn(CC(O)c2ccccc2)c1N (stereo not drawn) | 101 | 93 | 135 | 113 | 100 | 144 | 65 | 88 | 113 | 120 | Active | Active | – | – | – | – | –
CCCC(O)Cn1nc(Nc2ccc(C)cc2)c(C(=O)OCC)c1N (stereo not drawn) | 111 | 96 | 158 | 119 | 119 | 137 | 72 | 92 | 109 | 123 | Active | Active | <15 | <20 | – | – | –
CCOC(=O)c1c(Nc2cccc3ccccc23)nn(CC(O)c2ccccc2)c1N (stereo not drawn) | 97 | 98 | 149 | 118 | 116 | 141 | 81 | 88 | 104 | 118 | Active | Active | <15 | <20 | – | – | –
CCCC(O)Cn1nc(Nc2ccc(Cl)c(Cl)c2)c(C(=O)OCC)c1N (stereo not drawn) | 107 | 93 | 176 | 116 | 116 | 137 | 87 | 94 | 119 | 127 | Active | Active | – | – | – | – | –
CCCC(O)Cn1ncc(C(=O)OCC)c1NC(=O)Nc1cccc(C(F)(F)F)c1 (stereo not drawn) | – | – | – | – | – | – | – | – | – | – | – | – | 19 | 21 | 383 | Active | 20
CCCC(O)Cn1nc(Nc2cccc3ccccc23)c(C(=O)OCC)c1N (stereo not drawn) | 109 | 94 | 106 | 104 | 108 | 103 | 104 | 86 | 82 | 110 | – | – | <15 | <20 | – | – | –
CCOC(=O)c1c(Nc2ccccc2Cl)nn(CC(O)c2ccccc2)c1N (stereo not drawn) | 112 | 93 | 115 | 111 | 100 | 136 | 63 | 72 | 98 | 117 | – | – | – | – | – | – | –
CCOC(=O)c1c(Nc2ccc(C)cc2)nn(CC(O)c2ccccc2)c1N (stereo not drawn) | – | – | – | – | – | – | – | – | – | – | – | – | 17 | 48 | – | – | –
CCOC(=O)c1c(Nc2ccc(Cl)c(Cl)c2)nn(CC(O)c2ccccc2)c1N (stereo not drawn) | 88 | 93 | 144 | 100 | 111 | 135 | 77 | 70 | 74 | 111 | – | – | – | – | – | – | –
CCCC(O)Cn1nc(Nc2ccccc2Cl)c(C(=O)OCC)c1N (stereo not drawn) | 110 | 95 | 107 | 119 | 102 | 132 | 85 | 106 | 116 | 121 | – | – | – | – | – | – | –
CCOC(=O)c1c(Nc2ccc(OC)cc2)nn(CC(O)c2ccccc2)c1N (stereo not drawn) | 98 | 99 | 147 | 115 | 102 | 134 | 70 | 100 | 111 | 115 | – | – | – | – | – | – | –
